Results from ChEMBL document CHEMBL4706773, “Discovery of Novel PTP1B Inhibitors Derived from the BH3 Domain of Proapoptotic Bcl-2 Proteins with Antidiabetic Potency” (ACS Med Chem Lett, 2021).
Peptide text beside a SMILES is read from it. * marks the point of attachment. Palmitoyl = CCCCCCCCCCCCCCCC(=O)*

Experiments:
[1] = target: T1, Tyrosine-protein phosphatase non-receptor type 1 (Homo sapiens) (UniProt P18031); experiment: Inhibition of PTP1B in human insulin resistant HepG2 cells assessed as induction of 2-NBDG uptake incubated with compound for 24 hrs followed by treatment with insulin for 30 mins and later incubated with 2-NBDG for 30 mins by fluorimetric method; type: cell-based; conditions: dose 0.1-10 µM, time 25.0 hrs
T1 sequence (whole entry): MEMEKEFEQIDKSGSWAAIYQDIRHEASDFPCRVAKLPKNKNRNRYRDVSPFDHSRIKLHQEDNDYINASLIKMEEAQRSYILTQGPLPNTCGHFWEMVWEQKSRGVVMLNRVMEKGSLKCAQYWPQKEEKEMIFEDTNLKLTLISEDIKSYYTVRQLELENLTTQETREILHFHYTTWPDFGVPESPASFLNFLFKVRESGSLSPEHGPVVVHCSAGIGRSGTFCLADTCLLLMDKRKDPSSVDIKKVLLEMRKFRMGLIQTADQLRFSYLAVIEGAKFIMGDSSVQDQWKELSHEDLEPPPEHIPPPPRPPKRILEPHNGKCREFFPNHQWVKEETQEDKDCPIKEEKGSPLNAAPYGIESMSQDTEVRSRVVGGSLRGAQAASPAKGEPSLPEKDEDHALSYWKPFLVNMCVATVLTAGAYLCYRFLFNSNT
Method in brief: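 HepG2 cells were made insulin-resistant with palmitic acid, then treated 24 h with test agents at several concentrations. Vehicle was equal-volume DMSO. Mean ± SD, n = 4, compared with vehicle.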

[2] = target: T1, Tyrosine-protein phosphatase non-receptor type 1 (Homo sapiens); experiment: Binding affinity to recombinant human PTP1B assessed as on-rate constant, Kon measured by Surface plasmon resonance assay
[3] = target: T2, Tyrosine-protein phosphatase non-receptor type 1 (Homo sapiens, UniProt P18031); experiment: Binding affinity to recombinant human PTP1B measured by Surface plasmon resonance assay
T2 sequence (P18031 whole entry): T1 sequence (whole entry)

[4] = target: T1, Tyrosine-protein phosphatase non-receptor type 1 (Homo sapiens); experiment: Binding affinity to recombinant human PTP1B assessed as off-rate constant, Koff measured by Surface plasmon resonance assay
[5] = target: T2, Tyrosine-protein phosphatase non-receptor type 1; experiment: Inhibition of recombinant N-terminal His-tagged human PTP1B (E2 to N321) expressed in Escherichia coli expression system assessed by dephosphorylation of substrate pNPP measured for 4 mins by plate reader analysis
Mus musculus = experiment: Antidiabetic activity in diabetic db/db C57BL/K mouse assessed as decrease in blood glucose at 0.5 umol/kg, sc qd for 7 days measured at 1 hr post-last drug dosing by blood glucose meter analysis; type: functional; conditions: 168 h, time 7 day
Method in brief: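 Diabetic db/db mice received a daily s.c. dose (0.5 or 2 μmol/kg) or vehicle for one week. Blood glucose was compared at baseline and at 1 week, and the value is the percent decrease of blood glucose. Liraglutide was the positive control.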

**Q.** With H-STKKLSECLKRIGDELDSNM-OH as the molecule, how does the inhibition [1] read?
**A.** Dose-dependent effect

**Q.** And the K [2]?
**A.** 9.73 10^3/M.s

**Q.** And the Kd ([3]; read-out: Kd)?
**A.** 86.3 nM

**Q.** What about the K [4] of the same molecule?
**A.** 8.39 10^-4/s

**Q.** And the IC50 [5]?
**A.** 5250 nM

**Q.** With CCCCCCCCCCCCCCCC(=O)N[C@H](C(=O)N[C@@H](C)C(=O)N[C@@H](CCCNC(=N)N)C(=O)N[C@@H](CCCCN)C(=O)N[C@@H](CC(C)C)C(=O)N[C@@H](CCC(N)=O)C(=O)N[C@@H](CS)C(=O)N[C@H](C(=O)N[C@@H](C)C(=O)N[C@@H](CC(=O)O)C(=O)N[C@@H](CCC(N)=O)C(=O)N[C@@H](Cc1ccccc1)C(=O)O)[C@@H](C)CC)[C@@H](C)CC (Palmitoyl-IARKLQCIADQF-OH) as the molecule, how does the Kd [3] read?
**A.** Not Active

**Q.** For H-WAREIGAQLRRMADDLNAQY-OH, which inhibition [1] is on record?
**A.** Dose-dependent effect

**Q.** And the K [2]?
**A.** 1.45 10^4/M.s

**Q.** What about the Kd ([3]; read-out: Kd) of the same molecule?
**A.** 105 nM

**Q.** What about the K [4] of the same molecule?
**A.** 1.52 10^-4/s

**Q.** What about the IC50 [5] of the same molecule?
**A.** 6840 nM

**Q.** How did the Kd [3] turn out when CCCCCCCCCCCCCCCC(=O)N[C@@H](CS)C(=O)N[C@@H](C)C(=O)N[C@H](C(=O)N[C@@H](CCC(N)=O)C(=O)N[C@@H](CC(C)C)C(=O)N[C@@H](CCCNC(=N)N)C(=O)N[C@@H](CCCNC(=N)N)C(=O)N[C@@H](Cc1ccccc1)C(=O)NCC(=O)N[C@@H](CC(=O)O)C(=O)N[C@@H](CCCCN)C(=O)N[C@@H](CC(C)C)C(=O)O)[C@@H](C)O (Palmitoyl-CATQLRRFGDKL-OH) was run?
**A.** Not Active

**Q.** Which Kd [3] does the source give for CCCCCCCCCCCCCCCC(=O)N[C@@H](Cc1ccc(O)cc1)C(=O)NCC(=O)N[C@@H](CCCNC(=N)N)C(=O)N[C@@H](CCC(=O)O)C(=O)N[C@@H](CC(C)C)C(=O)N[C@@H](CCCNC(=N)N)C(=O)N[C@@H](CCCNC(=N)N)C(=O)N[C@@H](CCSC)C(=O)N[C@@H](CO)C(=O)N[C@@H](CC(=O)O)C(=O)N[C@@H](CCC(=O)O)C(=O)N[C@@H](Cc1ccccc1)C(=O)O (Palmitoyl-YGRELRRMSDEF-OH) here?
**A.** Not Active

**Q.** How did the inhibition in vivo at 0.5 µmol/kg (Mus musculus) turn out when CCCCCCCCCCCCCCCC(=O)N[C@@H](CCC(=O)NCCCC[C@H](NC(=O)[C@H](C)NC(=O)[C@H](C)NC(=O)[C@H](CCC(N)=O)NC(=O)CNC(=O)[C@H](CCC(=O)O)NC(=O)[C@H](CC(C)C)NC(=O)[C@H](Cc1ccc(O)cc1)NC(=O)[C@H](CO)NC(=O)[C@H](CO)NC(=O)[C@@H](NC(=O)[C@H](CC(=O)O)NC(=O)[C@H](CO)NC(=O)[C@@H](NC(=O)[C@H](Cc1ccccc1)NC(=O)[C@@H](NC(=O)CNC(=O)[C@H](CCC(=O)O)NC(=O)[C@H](C)NC(=O)[C@@H](N)Cc1cnc[nH]1)[C@@H](C)O)[C@@H](C)O)C(C)C)C(=O)N[C@@H](CCC(=O)O)C(=O)N[C@@H](Cc1ccccc1)C(=O)N[C@H](C(=O)N[C@@H](C)C(=O)N[C@@H](Cc1c[nH]c2ccccc12)C(=O)N[C@@H](CC(C)C)C(=O)N[C@H](C(=O)N[C@@H](CCCNC(=N)N)C(=O)NCC(=O)N[C@@H](CCCNC(=N)N)C(=O)NCC(=O)O)C(C)C)[C@@H](C)CC)C(=O)O [LIRAGLUTIDE] was run?
**A.** 72.6%
